# Screens (PubChem BioAssay)
# Rows were chosen to be rich in hits. Some 2% of all compounds tested hit in one or more screens of this group.
# DNA FID counter = compounds displacing fluorescent DNA intercalator, primary screen, artefact control for HCV NS3 helicase inhibitor project, biochemical, FID fluorescence. DNA fluorescent intercalator displacement. inhibition, % at 7.9 µM. 290,000 tested, 0.17% active. AID 1845, 2009; in the data active = inhibition above about 37%;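 note: 0% = vehicle and 100% = reference compound; higher means more ethidium bromide displaced from hairpin DNA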
# NS3 helicase inh = inhibitors of HCV NS3 helicase, primary screen, biochemical, Cy5 molecular beacon fluorescence; 290,000 tested, 0.56% active; NS3 helicase DNA unwinding; Hepatitis C virus NS3 helicase; inhibition, % at 10.9 µM;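 active = inhibition above the mean of all tested compounds plus 3 SD, set per campaign, cut at about 35% in these data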;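 note: 0% = DMSO wells and 100% = thioflavine S control wells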
#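 System: HCV NS3 helicase fragment; control set: DMSO and thioflavine S; technique: Cy5 fluorescence at 0 and 60 min, beacon hairpin quenching; reagent: beacon DNA duplex substrate plus ATP; replicates: singlicate; schedule: 1 h reaction at 25 °C, ATP-initiated; medium: MOPS buffer pH 6.5 with MgCl2, DTT, Tween20, BSA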
# EBNA-1 inh = EBNA-1 DNA-binding inhibitors, primary screen, biochemical, fluorescence polarization. 300,000 tested, 0.34% active. inhibition, % at 14.8 µM. AID 1950, 2009; in the data active = inhibition above about 28%
# ZTA counter = blocks Epstein-Barr virus ZTA, an EBNA-1 counter-screen | ZTA-DNA binding, fluorescence polarization | AID 2234 | inhibition, % at 11 µM | 320,000 tested, 0.15% active | P03206; in the data active = inhibition above about 33%
# GPR7 antagonist = GPR7 receptor antagonists, primary screen, cell-based, fluorescence, single concentration | GPR7-expressing cells, fluorescence antagonist assay | inhibition, % at 4.4 µM | 290,000 tested, 1.1% active; in the data active = inhibition above about 16%, passing the limit was not always enough;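 note: cells stimulated with the agonist NPW; 0% = agonist with vehicle and 100% = vehicle without agonist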
# Target sequence (P48145 whole entry, looked up): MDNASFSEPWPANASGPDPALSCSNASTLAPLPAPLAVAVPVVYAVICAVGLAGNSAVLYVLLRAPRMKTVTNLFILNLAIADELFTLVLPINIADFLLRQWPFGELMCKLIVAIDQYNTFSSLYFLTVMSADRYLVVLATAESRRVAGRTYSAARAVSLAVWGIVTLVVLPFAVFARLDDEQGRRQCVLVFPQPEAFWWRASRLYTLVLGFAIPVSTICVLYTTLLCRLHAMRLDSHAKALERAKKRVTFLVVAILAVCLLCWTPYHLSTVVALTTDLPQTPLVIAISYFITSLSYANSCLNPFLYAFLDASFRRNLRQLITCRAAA
# Zta DNA confirm = EBV Zta binding to ZRE DNA, inhibitors, confirmation, biochemical, fluorescence polarization, triplicate; inhibition, % at 11.1 µM; 320 tested, 30% active; shares compounds with ZTA counter;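 active = mean inhibition across triplicate runs above the hit threshold derived for the original primary screen, cut at about 33% in these data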;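 note: 0% = Zta with DMSO and 100% = wells lacking Zta protein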
# EBNA-1 counter = EBNA-1 DNA-binding inhibition, counter-screen for ZTA inhibitor project, biochemical, fluorescence polarization. 320 tested, under 10 active. shares compounds with ZTA counter. inhibition, % at 14.8 µM; call rule not given here
# Starred values were filed as active, the others as inactive; nt = no result shown.
SMILES,DNA FID counter,NS3 helicase inh,EBNA-1 inh,ZTA counter,GPR7 antagonist,Zta DNA confirm,EBNA-1 counter
COc1cccc2c1C(=O)c1c(O)c3c(c(O)c1C2=O)C[C@](O)(C(C)=O)C[C@H]3O[C@@H]1C[C@@H](N)[C@@H](O)[C@@H](C)O1,nt,nt,-4,44*,nt,75*,-5
Cc1ccc(C2(c3ccccc3)NC(=O)N(CC(=O)N(C)C3CCS(=O)(=O)C3)C2=O)cc1C (stereo unspecified),nt,nt,nt,-24,nt,nt,nt
C#CCOCCOCCOCCNc1nc(N2CCN(C(=O)CCCCCCCCCCNC(=O)[C@@H](CCC(=O)O)n3cc(CCCCCN)nn3)CC2)nc(N2CCN(C(=O)CCCCCCCCCCNC(=O)[C@H](CO)n3cc(CCCCCN)nn3)CC2)n1,nt,nt,4,37*,nt,-7,-8
CN(C)c1ccc(C(CNC(=O)COc2ccc(Cl)cc2)N2CCCC2)cc1 (stereo unspecified),18,-40,-7,9,12,nt,nt
COc1ccc(C(=O)Nc2ccc(C(=O)Nc3cccnc3)cc2)cc1,-16,2,11,52*,-6,23,7
O=C(NCc1ccccn1)Nc1cccc(F)c1,1,4,-3,-11,-6,nt,nt
COC/C=C/C1=CC2=CC(=O)C(C)(OC(=O)c3cnc4ccccc4n3)C(=O)C2=CN1c1ccccc1 (stereo unspecified),nt,nt,3,-12,nt,nt,nt
O=C1C=C(c2cccc(CO)c2)C[C@@H](c2ccc3c(c2)OCO3)C1,nt,nt,nt,-2,nt,nt,nt
CC(C)(C(=O)Nc1nccs1)c1ccccc1,-3,-3,2,40*,1,2,-1
CCOc1cc(CNc2ccc(N3CCCCC3)cc2)cc(Br)c1OCC(=O)NC(C)(C)C,-19,20,-2,19,-12,nt,nt
COc1ccc(/C=C2\Oc3cc(OC(=O)N4CCOCC4)ccc3C2=O)cc1,-2,1,2,-17,-16,nt,nt
O=C(O)/C(=C\c1ccc2ccccc2c1)c1cccc2ccccc12,nt,nt,8,36*,nt,2,8
COc1ccc(N(CC(=O)N/N=C(\C)c2ccccc2)S(=O)(=O)c2ccccc2)cc1,-11,-3,6,5,-14,nt,nt
COc1cc(CNCCO)cc(Br)c1OCc1ccccc1Cl,36,-44,-1,6,19,nt,nt
COc1cc(/C=C/C(=O)/C=C(O)/C=C/c2ccc(O)c(OC)c2)ccc1O,nt,nt,nt,34*,nt,14,-8
COC(=O)[C@]1(CC(C)C)N[C@H](c2ccc(-c3ccc(F)cc3)cc2)[C@@H]2C(=O)N(C)C(=O)[C@@H]21,nt,nt,-6,-1,nt,nt,nt
CCCCCc1ccc(-c2cn(Cc3ccc(C(=O)c4ccccc4)cc3)nn2)cc1,-11,-10,-7,-19,9,nt,nt
O=C(NCCCN1CCCC1=O)c1ccc(Cl)c(S(=O)(=O)N2CCCCC2)c1,nt,nt,nt,5,nt,nt,nt
CC1(C)CC(=O)C2=C(C1)OC(N)=C(C#N)C2c1ccccc1[N+](=O)[O-] (stereo unspecified),0,-8,2,129*,3,3,-12
CSc1cccc(NC(=O)CC2Oc3ccccc3NC2=O)c1 (stereo unspecified),-11,1,9,5,1,nt,nt
N#Cc1c(N2CCCC2)nc(N)c2c(N)nc(N3CCCC3)cc12,1,3,10,60*,2,55*,-26
Cn1nc(-c2ccc(Cl)cc2)nc2c(=O)n(C)c(=O)nc1-2,1,8,-21,49*,-22,82*,-4
CCOc1ccccc1N1CC(C(=O)Nc2ccc(S(=O)(=O)N3CCCCC3)cc2)CC1=O (stereo unspecified),nt,nt,4,20,nt,nt,nt
C#CCOCCOCCOCCNc1nc(N2CCN(C(=O)CCCCCCCCCCNC(=O)Cn3cc(CCCCCN)nn3)CC2)nc(N2CCN(C(=O)CCCCCCCCCCNC(=O)Cn3cc(C[C@@H](C)O)nn3)CC2)n1,nt,nt,1,46*,nt,20,0
CCNc1ccc2noc3c2c1C(=O)c1ccccc1-3,12,21,-3,63*,-4,19,9
O=C(Nn1c(C2CCC2)nc2ccccc2c1=O)c1cccs1,-9,-12,1,34*,-8,0,-4
COCC1CCCCN1C(=O)c1ccc2nc(Cc3ccc(OC)c(OC)c3)oc2c1 (stereo unspecified),-53,2,10,35*,-11,-6,-3
